# Measurements taken from ChEMBL document CHEMBL4017544 (J Med Chem, 2017).
# Calls of active or inactive are those of the source. The calls are words filed in the database; no cut-off is given here.
# What was measured:
# [1] = system: Kidney; assay: In vivo drug metabolism in Sprague-Dawley rat assessed as CDDO-Me formation in kidney at 30 mg/kg, ip measured at 10 mins by LC-MS/MS analysis; format: ADME, organism-based
# Procedure, shortened: (§1)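 Rats given a single ip injection, 20 mg/kg (0.04 mmol) of CDDO-Me or 30 mg/kg (0.04 mmol) of the prodrug; heart, kidney and liver collected over time; parent compound and liberated CDDO-Me measured by LC-MS/MS.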
# [2] = system: Mus musculus; assay: Anti-diabetic nephropathic activity in db/db mouse assessed as reduction in plasma urea nitrogen levels at 1 to 2 mg/kg, ip administered thrice per week for 12 consecutive weeks measured 11 weeks post dose; format: functional, organism-based
# Procedure, shortened: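 Male db/db mice, 8 weeks old, randomized; ip vehicle (5% Tween-80 in 0.9% saline) or drug three times weekly for 12 weeks, n = 6 per group. After 11 weeks, 24 h urine collected for volume, albumin and creatinine, with UACR calculated; blood then sampled for plasma BUN and uric acid. Mean ± SD, one-way ANOVA with Tukey test.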
# [3] = Drug level in Sprague-Dawley rat liver at 30 mg/kg, ip measured at 90 mins by LC-MS/MS analysis; format: ADME, organism-based; settings: read-out: Drug uptake; procedure, shortened: as §1
# [4] = biological target: Kelch-like ECH-associated protein 1 (Homo sapiens) (UniProt Q14145); assay: Inhibition of Keap1/Nrf2 (unknown origin) interaction transfected in HEK293 cells assessed as increase in cytosolic HO-1 levels after 48 hrs by Western blot analysis; format: cell-based
# Chain of Kelch-like ECH-associated protein 1 (Homo sapiens) (Q14145 whole entry, the tested form may be a part): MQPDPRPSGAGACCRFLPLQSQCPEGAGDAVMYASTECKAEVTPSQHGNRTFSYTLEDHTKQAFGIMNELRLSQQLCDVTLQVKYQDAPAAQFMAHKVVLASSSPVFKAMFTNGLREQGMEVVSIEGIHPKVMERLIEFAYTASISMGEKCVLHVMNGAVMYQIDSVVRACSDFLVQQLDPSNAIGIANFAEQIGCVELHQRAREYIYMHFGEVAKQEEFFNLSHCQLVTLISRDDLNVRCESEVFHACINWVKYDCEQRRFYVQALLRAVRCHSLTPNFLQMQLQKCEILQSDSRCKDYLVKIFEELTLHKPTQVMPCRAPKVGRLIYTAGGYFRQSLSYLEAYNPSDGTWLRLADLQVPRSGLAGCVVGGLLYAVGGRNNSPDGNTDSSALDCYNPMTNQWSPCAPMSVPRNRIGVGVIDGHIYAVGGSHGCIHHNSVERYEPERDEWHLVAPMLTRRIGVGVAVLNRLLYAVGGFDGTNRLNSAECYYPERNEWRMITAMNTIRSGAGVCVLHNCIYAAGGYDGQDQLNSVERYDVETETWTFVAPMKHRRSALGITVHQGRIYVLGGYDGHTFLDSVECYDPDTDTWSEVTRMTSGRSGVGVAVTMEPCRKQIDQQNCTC
# Procedure, shortened: (§2)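 HEK293 cells grown in high-glucose DMEM with 10% FBS were treated in triplicate at 200 or 1000 nM for 48 h. Nuclear and cytosolic Nrf2, HO-1 and cytoplasmic NQO1 were measured by western blot with specific antibodies, with TBP and β-actin among the probed proteins. The nuclear/cytosolic Nrf2 ratio was derived from these blots. Three independent experiments, mean ± SD.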
# [5] = system: Mus musculus; assay: Renoprotective activity in db/db mouse assessed as reduction in thickening of capillary walls in glomeruli at 1 to 2 mg/kg, ip administered trice per week for 12 consecutive weeks measured at 11 weeks post dose by H/E-staining based microscopic analysis; format: functional, organism-based
# Procedure, shortened: (§3)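 Male db/db mice, 8 weeks old, were randomized and dosed i.p. three times weekly for 12 weeks (vehicle: 5% Tween-80 in 0.9% saline; n = 6 per group). Kidneys were fixed in 4% PFA and paraffin-embedded. 5 μm sections were stained with HE, PAS or Masson's trichrome and examined at ×400.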
# [6] = Drug level in Sprague-Dawley rat kidney at 30 mg/kg, ip measured at 30 mins by LC-MS/MS analysis; format: ADME, organism-based; settings: read-out: Drug uptake; procedure, shortened: as §1
# [7] = Drug metabolism in PBS buffer at 100 uM after 8 hrs by HPLC analysis; format: physicochemical; settings: read-out: Drug metabolism
# Procedure, shortened: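 Substrate incubated in PBS, pH 7.4, at 37 °C for 8 h; conversion measured by HPLC.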
# [8] = system: Mus musculus; assay: Toxicity in db/db mouse assessed as effect on water consumption at 1 to 2 mg/kg, ip administered thrice per week for 12 consecutive weeks measured every other day; format: organism-based; settings: in vivo
# Procedure, shortened: (§4)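 Male db/db mice (8 weeks old, specific pathogen-free, normal chow and filtered water ad libitum) were randomized and dosed i.p. three times weekly for 12 consecutive weeks; vehicle was 5% Tween-80 in 0.9% saline. Body weight and food and water consumption were recorded every other day.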
# [9] = Drug level in Sprague-Dawley rat kidney at 30 mg/kg, ip measured at 10 mins by LC-MS/MS analysis; format: ADME, organism-based; settings: read-out: Drug uptake; procedure, shortened: as §1
# [10] = system: Mus musculus; assay: Cardioprotective activity in C57BL/6 db/db mouse assessed as reduction in apoptotic cardiomyocyte levels at 1 to 2 mg/kg, ip administered for 12 weeks by TUNNEL assay; format: functional, organism-based
# Procedure, shortened: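 db/db mice, 8 weeks old, with C57BL/6 controls; ip vehicle or drug for 12 weeks, n = 6 per group. Heart sections (5 μm) from paraformaldehyde-fixed, paraffin-embedded tissue analysed by TUNEL; percentage of apoptotic cardiomyocytes from three sections per mouse; mean ± SD from two separate experiments.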
# [11] = system: Kidney; assay: In vivo drug metabolism in Sprague-Dawley rat assessed as CDDO-Me formation in kidney at 30 mg/kg, ip measured at 30 mins by LC-MS/MS analysis; format: ADME, organism-based; settings: 0.5 h; procedure, shortened: as §1
# [12] = biological target: Kelch-like ECH-associated protein 1 (Homo sapiens) (UniProt Q14145); assay: Inhibition of Keap1/Nrf2 (unknown origin) interaction transfected in HEK293 cells assessed as increase in cytosolic NQO1 levels after 48 hrs by Western blot analysis; format: cell-based; procedure, shortened: as §2
# [13] = system: Mus musculus; assay: Renoprotective activity in db/db mouse assessed as reduction in fused podocytes at 1 to 2 mg/kg, ip administered trice per week for 12 consecutive weeks measured at 11 weeks post dose by TEM microscopic analysis; format: functional, organism-based
# Procedure, shortened: (§5)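 Male db/db mice (8 weeks old) were dosed i.p. three times weekly for 12 weeks in 5% Tween-80/0.9% saline, n = 6. Kidney tissue was fixed in 3% glutaraldehyde, cut into 80 nm ultrathin sections and examined by TEM. GBM thickness was measured at 30 random locations from three sections per kidney and averaged per mouse.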
# [14] = Drug level in Wistar rat liver homogenates treated with 1-Hydroxyl-2-cyano-3-(4-(methyl-L-glutaminate-N5-yl)-benzyloxy)-12-oxo-oleana-2(3),9(11)-dien-28-oic Acid Methyl Ester assessed as GGT-mediated metabolite formation at 100 uM after 8 hrs by HPLC analysis; format: ADME, tissue-based; settings: tissue homogenate
# Procedure, shortened: (§6)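 Plasma, and kidney and liver homogenates in PBS, from three Wistar rats; substrate added at 100 μM at 37 °C; metabolite measured by HPLC every 60 min for 8 h; mean ± SD of three experiments.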
# [15] = Drug level in Wistar rat plasma treated with 1-Hydroxyl-2-cyano-3-(4-(methyl-L-glutaminate-N5-yl)-benzyloxy)-12-oxo-oleana-2(3),9(11)-dien-28-oic Acid Methyl Ester assessed as GGT-mediated metabolite formation at 100 uM after 8 hrs by HPLC analysis; format: ADME; procedure, shortened: as §6
# [16] = system: Mus musculus; assay: Renoprotective activity in db/db mouse assessed as reduction in fused podocytes at 0.65 mg/kg, ip administered trice per week for 12 consecutive weeks measured at 11 weeks post dose by TEM microscopic analysis; format: functional, organism-based; procedure, shortened: as §5
# [17] = Drug level in Sprague-Dawley rat heart at 20 mg/kg, ip measured at 90 mins by LC-MS/MS analysis; format: ADME, organism-based; settings: read-out: Drug uptake; procedure, shortened: as §1
# [18] = system: Mus musculus; assay: Renoprotective activity in db/db mouse assessed as […] in number of intraglomerular mesangial cells at 0.65 mg/kg, ip administered trice per week for 12 consecutive weeks measured at 11 weeks post dose by H/E-staining based microscopic analysis; format: functional, organism-based; procedure, shortened: as §3
# [19] = biological target: Kelch-like ECH-associated protein 1 (Homo sapiens) (UniProt Q14145); assay: Inhibition of Keap1/Nrf2 (unknown origin) interaction transfected in HEK293 cells assessed as increase in nuclear to cytosolic Nfr2 ratio at 200 to 1000 nM after 48 hrs by Western blot analysis; format: cell-based; procedure, shortened: as §2
# [20] = system: Mus musculus; assay: Toxicity in db/db mouse assessed as effect on food consumption at 0.65 mg/kg, ip administered trice per week for 12 consecutive weeks measured every other day; format: organism-based; settings: in vivo; procedure, shortened: as §4
# [21] = Drug level in Sprague-Dawley rat kidney at 20 mg/kg, ip measured at 90 mins by LC-MS/MS analysis; format: ADME, organism-based; settings: read-out: Drug uptake; procedure, shortened: as §1
# [22] = system: Mus musculus; assay: Toxicity in db/db mouse assessed as increase in body weight at 0.65 mg/kg, ip administered thrice per week for 12 consecutive weeks measured every other day (reference value: 15%); format: organism-based; settings: in vivo; procedure, shortened: as §4
# [23] = system: Mus musculus; assay: Renoprotective activity in db/db mouse assessed as reduction in thickening of capillary walls in glomeruli at 0.65 mg/kg, ip administered trice per week for 12 consecutive weeks measured at 11 weeks post dose by H/E-staining based microscopic analysis; format: functional, organism-based; procedure, shortened: as §3
smiles,measurement,setting,value
COC(=O)[C@@H](N)CCC(=O)Nc1ccc(COC2=C(C#N)[C@H](O)[C@]3(C)C4=CC(=O)[C@@H]5[C@@H]6CC(C)(C)CC[C@]6(C(=O)OC)CC[C@@]5(C)[C@]4(C)CC[C@H]3C2(C)C)cc1,Drug metabolism,[1],0.04 µg/g
same,Activity,[2],Active
same,concentration at 1.5 h,[3],6040 ng/g
same,inhibition,[4],Dose-dependent effect
same,Activity,[5],Active
same,concentration at 0.5 h,[6],1000 ng/g
same,"degraded at 8 h, 100 µM",[7],20%
same,Activity,[8],Non-Toxic
same,concentration at 10 min,[9],1230 ng/g
same,Activity,[10],Active
same,Drug metabolism,[11],0.09 µg/g
same,inhibition,[12],Dose-dependent effect
same,Activity,[13],Active
COC(=O)[C@]12CCC(C)(C)C[C@H]1[C@H]1C(=O)C=C3[C@@]4(C)C=C(C#N)C(=O)C(C)(C)[C@@H]4CC[C@@]3(C)[C@]1(C)CC2 [BARDOXOLONE METHYL],Drug metabolism,[14],Metabolite_Detected
same,Drug metabolism,[15],Metabolite_Detected
same,Activity,[16],Active
same,concentration at 1.5 h,[17],1580 ng/g
same,Activity,[18],Active
same,inhibition,[19],Active
same,Activity,[20],Non-Toxic
same,concentration at 1.5 h,[21],4520 ng/g
same,Activity,[22],11.3%
same,Activity,[23],Active
